Compound activity as filed in PubChem BioAssay.
HCV NS3 hel inh: inhibitors of Hepatitis C virus NS3 helicase. NS3 helicase DNA unwinding, Cy5 molecular beacon fluorescence. inhibition, % at 10.9 µM. 290,000 tested, 0.56% active;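 active = inhibition above the mean of all tested compounds plus 3 SD, set per campaign, cut at about 35% in these data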
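Compound dosing – single dose, 10.9 µM nominal final, DMSO 0.8% final · System – NS3 helicase fragment of HCV · Buffer or medium – MOPS pH 6.5, MgCl2, DTT, Tween20, BSA · Signal – Cy5 beacon fluorescence read at start and 1 h · Also added – annealed dual-labelled DNA beacon duplex, ATP-started · Schedule – 1 h at 25 °C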
EBNA-1 inhibitor: blocks EBNA-1 binding to DNA; EBNA-1 DNA binding, fluorescence polarization; inhibition, % at 14.8 µM; 300,000 tested, 0.34% active; in the data active = inhibition above about 28%
PP1 counter: counter-screen for PP5 inhibitors: inhibitors of human PP1-alpha. P62136. purified PP1alpha, OMFP fluorescence. inhibition, % at 6.7 µM. 320,000 tested, 0.9% active;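 active = inhibition above the mean inhibition of all tested compounds plus 3 SD, computed separately for each screening campaign, cut at about 15% in these data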
Target sequence (P62136 whole entry, looked up): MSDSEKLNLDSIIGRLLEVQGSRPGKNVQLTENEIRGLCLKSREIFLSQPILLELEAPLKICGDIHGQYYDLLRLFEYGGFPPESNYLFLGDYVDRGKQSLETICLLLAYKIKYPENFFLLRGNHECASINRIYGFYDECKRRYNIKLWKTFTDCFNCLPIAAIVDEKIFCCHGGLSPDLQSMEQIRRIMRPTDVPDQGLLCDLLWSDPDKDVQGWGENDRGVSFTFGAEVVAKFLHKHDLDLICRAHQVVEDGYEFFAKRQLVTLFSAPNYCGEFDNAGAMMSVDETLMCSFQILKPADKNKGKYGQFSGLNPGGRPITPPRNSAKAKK
ZTA DNA inh: counter-screen for EBNA-1 inhibitors: inhibitors of Epstein-Barr virus ZTA | ZTA-DNA binding, fluorescence polarization | 320,000 tested, 0.15% active | inhibition, % at 11 µM | P03206; in the data active = inhibition above about 33%
Target sequence (P03206 whole entry, looked up): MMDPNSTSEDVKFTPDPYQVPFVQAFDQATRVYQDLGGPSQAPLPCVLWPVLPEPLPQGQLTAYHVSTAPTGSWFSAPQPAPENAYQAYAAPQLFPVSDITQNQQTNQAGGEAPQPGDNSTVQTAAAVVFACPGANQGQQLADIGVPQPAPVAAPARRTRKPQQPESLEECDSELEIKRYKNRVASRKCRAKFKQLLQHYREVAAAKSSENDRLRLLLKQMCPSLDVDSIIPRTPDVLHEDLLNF
HCV core dimer: HCV core protein dimerization inhibition. TR-FRET GST/Flag-core106 dimerization, 1536-well. AID 1899. 300,000 tested, 0.33% active. inhibition, % at 5 µM;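 active = inhibition above the mean of all tested compounds plus 3 SD, set per screening campaign, cut at about 45% in these data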
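assay system = GST-tagged and Flag-tagged HCV core protein residues 1-106 | controls = unlabelled core106 and no-GST-core106 wells | incubation = compound-protein-antibody incubation 4 h at 22.5 °C | probe or stimulus = Eu donor and XL665 acceptor anti-tag antibodies | read-out = % inhibition based on acceptor/donor emission ratio | signal = TR-FRET 671 and 617 nm emission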
A number is an active result; - = inactive; . = no result shown. Sampled rows, rich in hits. Any-hit rate of the full collection: about 1.9%.

SMILES | HCV NS3 hel inh | EBNA-1 inhibitor | PP1 counter | ZTA DNA inh | HCV core dimer
Cn1nc(C(=O)NCC(=O)Nc2ccc(F)c(F)c2F)c2ccccc2c1=O | . | . | - | - | .
Cc1ccccc1C(=O)OCC(=O)N(C)c1c(N)n(Cc2ccccc2)c(=O)[nH]c1=O | . | - | - | - | -
COc1cccc(NC(=O)Nc2nnc(Cc3ccc(OC)c(OC)c3)s2)c1 | - | - | - | - | -
O=C1/C(=C/c2ccc(C(=O)O)cc2)CCC/C1=C\c1ccc(C(=O)O)cc1 | - | - | - | 61 | -
N#CC1(NC(=O)COC(=O)/C=C/c2ccc3ccccc3n2)CCCCC1 | - | - | - | - | 48
CCOC(=O)c1cccc(NC(=O)/C(=C\c2ccccc2)NC(=O)c2ccccc2Cl)c1 | - | - | 17 | - | -
CCOc1ccc(NC(=O)c2ccc(CNc3c(NC4CCCCC4)c(=O)c3=O)cc2)cc1 | - | - | - | - | -
CCCCC(=O)Nc1ccc2c(c1)nc(CCN1CCN(C)CC1)n2C | - | - | - | - | -
O=C(c1ccccc1)c1ccc2nc(-c3ccc(NC(=O)c4ccccc4Br)cc3)[nH]c2c1 | - | 45.2 | - | - | -
CCCCCc1nnc(NC(=O)Cc2cccs2)s1 | - | - | - | - | 71
COc1ccccc1OCCn1cc(/C=C(\C#N)C(=O)NCc2cccs2)c2ccccc21 | - | - | - | - | -
Cc1ccc(C)c(COC(=O)c2cc(S(=O)(=O)N3CCCCC3)ccc2N2CCOCC2)c1 | . | - | - | - | -
CCN(CC(=O)Nc1ccc(Br)cc1)C(=O)Cc1cccc(F)c1 | - | - | - | - | -
O=C(Cc1cccs1)Nc1ccc(S(=O)(=O)N2CCCCC2)cc1 | - | - | - | - | 72
CCn1c(CSc2nnc(-c3ccncc3)n2C)nc2cc(C(=O)O)ccc21 | - | 30 | - | 43 | -
O=C(/C=C/c1ccoc1)c1ccccc1O | - | - | - | - | -
CC(C)N=C1NN=C(c2ccc(F)cc2)CS1 | - | - | - | - | -
COc1cccc(N=Nc2c(N)[nH]n3c(=O)cc(-c4ccccc4)nc23)c1 | - | - | - | - | -
CCOC(=O)c1c(-c2ccco2)csc1NC(=O)COC(=O)c1cnc(C)cn1 | . | - | - | - | 52.1
Cc1c(NC(=O)CN2CCN(c3ccc(F)cc3)CC2)c(=O)n(-c2ccccc2)n1C | - | - | - | - | -
O=C(Cn1cnc2scc(-c3cccc([N+](=O)[O-])c3)c2c1=O)NCc1ccco1 | - | - | - | - | 64
Cc1cc(N)ccc1-n1c(C)ccc1C | - | 28.6 | - | 55.4 | -
Cc1ccc2nc(-c3ccc(NC(=O)COC(=O)c4cncc(Br)c4)cc3)sc2c1 | - | . | . | . | .
Cn1c(N)c(C(=O)COC(=O)c2cc(-c3ccco3)nc3ccccc23)c(=O)n(Cc2ccccc2)c1=O | - | - | 30 | - | 47
COc1ccccc1N1CCN(C(=O)CCc2nnc3ccc(N4CCOCC4)nn23)CC1 | - | - | - | - | -
SMILES | HCV NS3 hel inh | EBNA-1 inhibitor | PP1 counter | ZTA DNA inh | HCV core dimer
CNC(=O)COC(=O)c1cc(-c2ccco2)nc2ccccc12 | - | - | - | - | 48
CC(C)CCSc1nc(N)c(C#N)cc1C#N | - | - | - | - | 64
Cc1ccc(C(=O)Nc2nnc(CC(=O)N/N=C/c3ccncc3)s2)cc1 | - | - | 15 | - | -
CCOc1ccccc1N(CC(=O)Nc1cccc(OC)c1)S(=O)(=O)c1ccccc1 | - | - | - | - | -
O=C(NCc1ccco1)C(c1ccco1)N(C(=O)Cn1nnc2ccccc21)c1ccc2c(c1)CCC2 (stereo not given) | - | - | - | - | 50
O=C(CSc1ccsc1[N+](=O)[O-])N1CCN(c2ccccc2)CC1 | - | - | - | - | -
COCCn1nnnc1C(C(C)C)N1CCCC(C)C1 (stereo not given) | - | - | - | - | -
COc1ccc(C(=O)NNC(=S)NC(=O)c2cccs2)cc1 | - | - | - | - | -
O=C(c1ccccc1)c1ccc2nc(-c3ccco3)c(-c3ccco3)nc2c1 | - | - | - | - | 46.8
Cc1ccc(NCc2nnc(SCC(=O)Nc3cc(C)on3)n2C)cc1 | - | - | - | - | -
Oc1c(Cl)cc(Cl)cc1Sc1cc(Cl)cc(Cl)c1O | - | - | 40 | - | -
O=C(OCc1ccco1)c1ccc(S(=O)(=O)N2CCCCC2)cc1 | - | - | - | - | 80
Cc1ccsc1/C=N/NC(=O)c1nnn(-c2nonc2N)c1CSc1ccccc1 | - | - | - | - | -
Cc1cccc(Cc2cnc(N3C(=N)SC(c4ccccc4)C3=O)s2)c1 (stereo not given) | - | - | 15.2 | - | -
O=C(NCCC(=O)N1CCC2(CC1)NCCc1[nH]cnc12)c1cccc(Cl)c1 | - | - | - | - | -
CN(CC(=O)Nc1ccc(F)cc1)C(=O)c1cc(-c2ccco2)nc2ccccc12 | . | - | - | - | 50
COc1ccccc1/C=C(/CC(=O)NCc1ccc(F)cc1)c1nc2ccccc2s1 | - | - | 15.5 | - | 66.7
CC(C)CC(C(=O)Nc1oc(-c2ccccc2)c(-c2ccccc2)c1C#N)N1C(=O)c2ccccc2C1=O (stereo not given) | - | - | - | - | 76
CN1CCN(c2ccccc2NC(=O)c2ccc(-c3cccc([N+](=O)[O-])c3)o2)CC1 | - | - | - | - | -
Cc1cc2cc(CNC(=O)Nc3cccc(Cl)c3)ccc2n1C | - | - | 16 | - | -
O=[N+]([O-])c1cccc(-c2nnc(-c3ccccc3)o2)c1 | - | - | - | - | -
Cc1ccccc1CSCC(=O)NC(=O)NCc1ccco1 | - | - | - | - | 57.6
CSc1ccc(CNCC2CCCO2)cc1 (stereo not given) | - | - | - | - | -
Cc1nc2c(C(=O)NCCc3ccccc3Cl)c[nH]n2c(=O)c1Cl | - | - | 16.7 | - | -
CCOC(=O)C1(CC2CC2)CCN(C(=O)c2cc(OC)nc3ccccc23)CC1 | - | 29 | - | 34 | -
SMILES | HCV NS3 hel inh | EBNA-1 inhibitor | PP1 counter | ZTA DNA inh | HCV core dimer
O=C(CCN1C(=O)c2ccccc2S1(=O)=O)NCc1ccccc1 | . | - | - | - | -
Cc1ccc([N+](=O)[O-])cc1NC(=O)Cc1cccs1 | - | - | - | - | 54
CC1(C)CC(NC(=O)c2cccc(S(=O)(=O)Nc3cccc(Cl)c3)c2)CC(C)(C)N1 | . | . | - | - | .
CN(c1ccccc1)S(=O)(=O)c1ccc(NC(=O)c2ccccc2C(=O)O)cc1 | . | - | - | - | -
CC(Sc1nnc(Cc2ccccc2)o1)C(=O)Nc1ccccc1[N+](=O)[O-] (stereo not given) | . | . | - | - | .
Cc1cc(NC(=O)CC2CCCC2)ccc1Br | - | - | - | - | -
Cc1cc(C(=O)Cn2nc(C(=O)O)c3ccccc3c2=O)c(C)n1CC(F)(F)F | - | - | - | - | -
O=C(O)c1cc(O)c2c(c1)[C@@H]([C@H]1c3cc(C(=O)O)cc(O)c3C(=O)c3c(O[C@@H]4O[C@H](CO)[C@@H](O)[C@H](O)[C@H]4O)cccc31)c1cccc(OC3O[C@H](CO)[C@@H](O)[C@H](O)[C@H]3O)c1C2=O (stereo not given in full) | . | 94 | 87 | - | -
COc1cc(NC(=O)c2ccccc2)c(OC)cc1NC(=O)Cc1cccs1 | - | - | - | - | 67
